In data set [1] the test system is trypsin. As to conditions: in words; cited from earlier work.
For data set [2], the system named is Fusarium oxysporum. Briefly: Antifungal activity, mycelial growth inhibition, Fusarium oxysporum. In kind it is cell-based. The gist of the method:
(§1)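 Four doses of test peptide were mixed separately into potato dextrose agar at 45 °C and poured into small plates. Each plate then received an equal amount of mycelia, with a buffer-only control. After 72 h at 23 °C, colony area was measured. % inhibition = reduction in colony area relative to the control. IC50 was read from the % reduction versus concentration plot at 50% reduction.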

The next data set concerns Helminthosporium maydis. Briefly: Antifungal activity, mycelial growth inhibition, Helminthosporium maydis. In kind it is cell-based. To be noted: read-out: IC50 of antifungal activity; potato dextrose agar, 23 °C, 72 h; 50% reduction in area of mycelial colony. The method, boiled down: as §1
Data set [3] relates to Mycosphaerella arachidicola. As to the kind of experiment: Antifungal activity, mycelial growth inhibition, Mycosphaerella arachidicola. In kind it is cell-based. The method, boiled down:
as §1

The subject of the next data set is Valsa mali. As to the kind of experiment: Antifungal activity, mycelial growth inhibition, Valsa mali. As to conditions: read-out: IC50 of antifungal activity; potato dextrose agar, 23 °C, 72 h; 50% reduction in area of mycelial colony. Format: cell-based. The gist of the method: as §1
Data set [4] is described as follows: Thermal and pH stability of antifungal activity. Format: physicochemical. To be noted: for thermostability: antifungal activity after thermal pretreatment. The gist of the method:
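Test peptide was pretreated at 0–100 °C for 10 min or at pH 0–3 and 10–14 for 30 min. Ions were also tested. Residual antifungal activity was then measured by the paper-disk assay on potato dextrose agar (2 μg peptide per disk, buffer control disk, 23 °C, 72 h), scoring inhibition crescents.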

The test system of data set [5] is fungal species. Briefly: Antifungal activity, fungal species in general or not specified. Format: cell-based. As to conditions: for antifungal activity: in words.
Data set [6] has as its system tumor cells. Briefly: Antiproliferative activity on tumor cells, line not specified. Format: cell-based. As to conditions: in words. The gist of the method:
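MCF-7 breast cancer and HepG2 hepatoma cells were suspended in RPMI at 2 × 10^4 cells/ml, seeded and incubated for 24 h. Graded concentrations of test peptide in complete RPMI were added for 72 h. MTT (5 mg/ml stock in PBS) was added for 4 h, plates were centrifuged, formazan was dissolved in DMSO and absorbance read at 590 nm.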

Data set [7] concerns HIV-1 reverse transcriptase. As to the kind of experiment: HIV-1 reverse transcriptase inhibitory activity. Format: biochemical. As to conditions: in words.
Data set [8] relates to HIV-1 integrase. Briefly: HIV-1 integrase inhibition. Format: biochemical. As to conditions: data not shown.
Data set [9] deals with severe acute respiratory syndrome (SARS) coronavious (CoV) protease. Format: biochemical.
Data set [10] relates to trypsin. As to the kind of experiment: Trypsin-inhibitory activity. Format: biochemical.
Data set [11] relates to mouse splenocytes. Briefly: Mitogenic activity. Format: cell-based. As to conditions: data not shown; Con A positive control.
Data set [12] deals with a Helminthosporium species. As to the kind of experiment: Antifungal activity, a Helminthosporium species. Format: cell-based. To be noted: in words. The gist of the method: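 Mycelial disk-diffusion assay on potato dextrose agar. After the colony developed, sterile paper disks (0.625 cm) were placed 1 cm from the colony rim. Each disk received test peptide (60 μg or 300 μg) in 20 mM PBS, pH 6.0, and buffer served as the control. Plates were incubated at 23 °C for 72 h and scored for crescents of inhibition around the disks.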

Data set [13] has as its system Fusarium oxysporum. To be noted: in words; cited from earlier work.
Data set [14] concerns Mycosphaerella arachidicola. As to conditions: in words; cited from earlier work.
Data set [15] deals with fungal species. As to conditions: in words; cited from earlier work.
A further data set has as its system hepatoma HepG2 cell line. As to conditions: read-out: IC50, antiproliferative activity; cited from earlier work.
Data set [16] deals with breast cancer MCF-7 cell line. To be noted: read-out: IC50, antiproliferative activity; cited from earlier work.
The test system of data set [17] is tumor cells. To be noted: in words; cited from earlier work.
In data set [18] the test system is HIV-1 reverse transcriptase. To be noted: cited from earlier work.
The test system of data set [19] is HIV-1 integrase. To be noted: cited from earlier work.
Data set [20] concerns severe acute respiratory syndrome (SARS) coronavious (CoV) protease. As to conditions: cited from earlier work.
For data set [21], the system named is mouse splenocytes. To be noted: toward mouse splenocytes; cited from earlier work.
Data set [22] deals with a Helminthosporium species. As to conditions: in words; cited from earlier work.
Where [23] appears, read: read-out: IC50 of antifungal activity, potato dextrose agar, 23 °C, 72 h, 50% reduction in area of mycelial colony.

The text below walks through data of article PMC7115674 (Peptides, 2008).

Entries after “also recorded” stand apart in the source; their conditions may differ. Where two headings read alike, the source gives them in different places.

In the case of “SECLKEYGGDVGFGFCAPRIYPSFCVQRC [Brassica napus trypsin inhibitor]”, the trypsin inhibitory activity entry with trypsin [1] is on record as “manifest trypsin inhibitory activity”.
For the sequence “PEGPFQGPKATKPGDLAXQTWGGWXGQTPKY [kale antifungal peptide]”, in the data set on Fusarium oxysporum [2] (in words), the “antifungal activity toward F. oxysporum” value was “antifungal activity toward F. oxysporum”. For the same sequence, the IC50 was found to be 4.3 µM in the data set with Fusarium oxysporum [2] (setting [23]), 2.1 µM with Helminthosporium maydis, 2.4 µM in data set [3] (setting [23]) and 0.15 µM in the data set with Valsa mali. In addition, the “antifungal activity toward M. arachidicola” value in data set [3] (in words) is reported as “antifungal activity toward F. oxysporum, M. arachidicola”. For the same sequence, in [4] (antifungal activity after pH pretreatment, in words), the pH stability result was “remarkable thermostability and pH stability”. Further, the thermostability entry in data set [4] (in words) is given as “remarkable thermostability”; in [4] (in words, listed as antifungal peptide) it was “pronounced thermostability”. The “acid pH range after which antifungal activity was retained” value in data set [4] (pH, pretreatment 30 min, tested pH 0–3, paper disk assay, 2 μg peptide per disk) is listed as 2–3. Besides, the “antifungal potency compared with other antifungal proteins” value in the data set on fungal species [5] (compared with antifungal proteins of refs 31, 32, 40) is given as “more potent than that of the antifungal proteins”. In addition, the antifungal activity result in the data set with fungal species [5] is “broad spectrum of antifungal activity; also recorded: exhibit antifungal activity”; with fungal species [5] (listed as antifungal peptide), “stable and broad-spectrum antifungal activity”. Moreover, the antiproliferative activity entry with tumor cells [6] was “demonstrated antiproliferative activity; also recorded: antiproliferative activity toward tumor cells; also recorded: potent antiproliferative”. Further, in data set [7], the “HIV-1 reverse transcriptase inhibitory activity” value was “HIV-1 reverse transcriptase inhibitory activity; also recorded: potent antiproliferative and HIV-1 reverse transcriptase inhibitory activities”. In addition, the “HIV-1 integrase inhibitory activity” value in the data set on HIV-1 integrase [8] was “devoid of”. In [9], the “SARS proteinase inhibitory activity” value is “devoid of”. The “trypsin inhibitory activity toward BAEE” value in the data set with trypsin [10] (BAEE as substrate, tested up to 50 μM, detailed data not shown) is “lacked trypsin inhibitory activity”. The “trypsin inhibitory activity toward casein” value in the data set on trypsin [10] (casein as substrate, tested up to 10 μM, detailed data not shown) is reported as “lacked trypsin inhibitory activity”. In the data set on trypsin [10] (substrate not specified, in words), the trypsin inhibitory activity entry was “did not exhibit trypsin inhibitory activity”. Besides, in the data set on mouse splenocytes [11], the mitogenic activity entry is on record as “devoid of mitogenic activity”. Besides, the “antifungal activity toward a Helminthosporium species” value in data set [12] was “antifungal activity toward F. oxysporum, M. arachidicola and a Helminthosporium species”.
Regarding “ALSCGTVSGNLAACAGYV [B. campestris antifungal peptide]”, the “antifungal activity toward F. oxysporum” value in the data set with Fusarium oxysporum [13] is listed as “antifungal activity toward F. oxysporum”. Besides, the “antifungal activity toward M. arachidicola” value in [14] is “antifungal activity toward F. oxysporum, M. arachidicola”. Further, the antifungal activity entry with fungal species [15] is “with antifungal activity”. The IC50 in the data set with hepatoma HepG2 cell line is 5.8 µM; in [16], 1.6 µM; in data set [18] (read-out: IC50, HIV-1 reverse transcriptase inhibitory activity), 4 µM. Besides, the “antiproliferative activity toward tumor cells” value in the data set on tumor cells [17] is reported as “antiproliferative activity toward tumor cells”. Besides, the “HIV-1 reverse transcriptase inhibitory activity” value in data set [18] (in words) is “HIV-1 reverse transcriptase inhibitory activity”. Also, the “HIV-1 integrase inhibitory activity” value with HIV-1 integrase [19] is “Neither kale nor B. campestris antifungal peptide demonstrated HIV-1 integrase inhibitory”. Besides, in [20], the “SARS proteinase inhibitory activity” value is “Neither kale nor B. campestris antifungal peptide demonstrated HIV-1 integrase inhibitory and SARS proteinase inhibitory activities”. Moreover, in the data set with mouse splenocytes [21], the mitogenic activity entry was “devoid of mitogenic activity toward mouse splenocytes”. The “antifungal activity toward a Helminthosporium species” value in [22] was “antifungal activity toward F. oxysporum, M. arachidicola and a Helminthosporium species”.

In general, IC50 refers to the concentration needed to halve the response being measured.
